Here are results for ten compounds from ChEMBL document CHEMBL2321707, “Synthesis, SAR study, and biological evaluation of a series of piperazine ureas as fatty acid amide hydrolase (FAAH) inhibitors” (Bioorg Med Chem, 2013).

One data set is described as follows: Drug level in rat brain at 0.1 mg, iv at 1 hr. The conditions noted are these: read-out: Drug uptake. The data set is classed as ADME, organism-based. An outline of the steps:
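Rats given 0.1 mg/kg i.v.; brain homogenized 1 h after dosing and compound concentration measured in tissue.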
`Cc1noc(NC(=O)N2CCN(c3nc(-c4ccc(F)cc4F)cs3)CC2)c1C`: the concentration at 1 h was 82 ng/g.
Turning to `Cc1noc(NC(=O)N2CCN(c3nc(-c4ccc(F)cc4)cs3)CC2)c1C`, the concentration at 1 h is 132 ng/g.
On the same count and under the same terms, with `Cc1noc(NC(=O)N2CCN(c3nc(-c4ccccc4)ns3)CC2)c1C` the figure was 25 ng/g; with `Cc1noc(NC(=O)N2CCN(c3nc(-c4ccccc4F)cs3)CC2)c1C`, 103 ng/g.
Same read-out and setting: with `Cc1noc(NC(=O)N2CCN(c3nc(-c4ccc(F)cc4)ns3)CC2)c1C` the figure was 17 ng/g.
The same measure, in the same setting: with `Cc1noc(NC(=O)N2CCN(c3nc(-c4cccc(F)c4)ns3)CC2)c1C` the figure was 12 ng/g; with `Cc1noc(NC(=O)N2CCN(c3nc(-c4ccccc4F)ns3)CC2)c1C`, 4.6 ng/g.
As to `Cc1noc(NC(=O)N2CCN(c3nc(-c4ccccc4)cs3)CC2)c1C`, the concentration at 1 h is 23 ng/g.
On the same count and under the same terms, next, `Cc1noc(NC(=O)N2CCN(c3nc(-c4cccc(F)c4)cs3)CC2)c1C`: 101 ng/g.

A further data set in a line: Bioavailability in rat. The data set is classed as ADME, organism-based. Conditions: in vivo. An outline of the steps:
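Rat cassette dosing, 1 mg/kg po.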
In the case of `O=C(Nc1noc2ccccc12)N1CCN(c2nc(-c3ccccc3)ns2)CC1`, the bioavailability is 5%.
